Laboratory results published in ChEMBL document CHEMBL3352043, “Discovery of small-molecule inhibitors selectively targeting the DNA-binding domain of the human androgen receptor” (J Med Chem, 2014).
pIC50: −log10 of the molar value. Active and inactive are the calls of the source. No cut-off for these calls is given here.

Assays:
[1] = biological target: T1, Glucocorticoid receptor (Homo sapiens) (UniProt P04150); experiment: Inhibition of glucocorticoid receptor (unknown origin) transcriptional activity at […]
T1 sequence (whole entry): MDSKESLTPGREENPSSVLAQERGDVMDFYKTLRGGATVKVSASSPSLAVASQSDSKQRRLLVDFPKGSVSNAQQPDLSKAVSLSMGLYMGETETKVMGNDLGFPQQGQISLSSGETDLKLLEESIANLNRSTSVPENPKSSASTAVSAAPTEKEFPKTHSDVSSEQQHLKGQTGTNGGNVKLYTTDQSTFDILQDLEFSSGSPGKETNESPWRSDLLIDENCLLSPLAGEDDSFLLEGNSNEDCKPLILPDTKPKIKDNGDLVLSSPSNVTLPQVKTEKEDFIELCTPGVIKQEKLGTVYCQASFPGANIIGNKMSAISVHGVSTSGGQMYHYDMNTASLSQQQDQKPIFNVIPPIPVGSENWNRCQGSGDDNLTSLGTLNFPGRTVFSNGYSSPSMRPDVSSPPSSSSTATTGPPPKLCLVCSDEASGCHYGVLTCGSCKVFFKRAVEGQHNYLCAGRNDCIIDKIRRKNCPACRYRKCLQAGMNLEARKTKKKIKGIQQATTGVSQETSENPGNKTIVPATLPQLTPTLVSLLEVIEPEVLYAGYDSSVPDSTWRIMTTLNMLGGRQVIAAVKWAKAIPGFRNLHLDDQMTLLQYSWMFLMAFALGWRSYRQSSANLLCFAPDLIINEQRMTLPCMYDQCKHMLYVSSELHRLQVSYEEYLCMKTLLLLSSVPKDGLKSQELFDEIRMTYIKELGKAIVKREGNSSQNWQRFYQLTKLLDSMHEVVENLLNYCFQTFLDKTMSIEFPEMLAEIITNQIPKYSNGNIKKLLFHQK
How it was run: (§1)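 PC3 cells were starved 5 days in RPMI 1640 with 5% charcoal-stripped serum. They were cotransfected with GR or PR plasmid plus 50 ng ARR3tk-luciferase, and 48 h later treated with compound for 24 h. Stimulation was 1 nM dexamethasone (GR) or progesterone (PR). Luciferase luminescence was read from cell lysates.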

Androgen receptor = biological target: T2, Androgen receptor (Homo sapiens, UniProt P10275); experiment: Inhibition of androgen receptor transcriptional activity in human LNCaP cells after 3 days by eGFP assay; assay type: cell-based
T2 sequence (P10275 whole entry): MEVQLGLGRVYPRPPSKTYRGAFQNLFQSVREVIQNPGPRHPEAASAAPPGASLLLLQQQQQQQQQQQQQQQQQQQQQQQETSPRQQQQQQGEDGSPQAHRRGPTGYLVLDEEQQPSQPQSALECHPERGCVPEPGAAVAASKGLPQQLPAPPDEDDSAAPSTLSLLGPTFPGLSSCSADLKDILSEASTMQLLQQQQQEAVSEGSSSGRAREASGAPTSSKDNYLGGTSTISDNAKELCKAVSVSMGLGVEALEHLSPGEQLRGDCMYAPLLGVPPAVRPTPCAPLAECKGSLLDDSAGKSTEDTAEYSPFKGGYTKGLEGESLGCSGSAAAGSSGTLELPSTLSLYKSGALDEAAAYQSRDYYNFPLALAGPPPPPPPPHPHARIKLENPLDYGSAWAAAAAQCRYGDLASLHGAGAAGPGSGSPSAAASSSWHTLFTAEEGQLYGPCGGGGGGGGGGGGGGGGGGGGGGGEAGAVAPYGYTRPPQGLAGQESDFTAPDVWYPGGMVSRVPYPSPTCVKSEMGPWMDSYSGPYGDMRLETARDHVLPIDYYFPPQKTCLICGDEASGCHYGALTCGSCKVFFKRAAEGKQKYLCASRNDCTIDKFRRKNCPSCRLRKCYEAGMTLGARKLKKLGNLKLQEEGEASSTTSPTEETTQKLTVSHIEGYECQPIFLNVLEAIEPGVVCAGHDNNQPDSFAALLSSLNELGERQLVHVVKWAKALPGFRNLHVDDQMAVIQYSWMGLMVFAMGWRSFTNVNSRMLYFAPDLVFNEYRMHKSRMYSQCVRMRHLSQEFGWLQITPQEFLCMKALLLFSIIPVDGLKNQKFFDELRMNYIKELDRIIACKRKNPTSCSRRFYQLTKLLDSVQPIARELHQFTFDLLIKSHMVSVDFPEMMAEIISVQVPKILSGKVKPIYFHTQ

[2] = biological target: T3, Androgen receptor (Homo sapiens) (UniProt P10275); experiment: Binding affinity to biotinylated androgen receptor LBD (unknown origin) expressed in Escherichia coli BL21 by biolayer interferometry assay
T3 sequence (whole entry): T2 sequence (P10275 whole entry)

[3] = biological target: T4, Progesterone receptor (Homo sapiens) (UniProt P06401); experiment: Inhibition of progesterone receptor (unknown origin) transcriptional activity at […]; how it was run: as §1
T4 sequence (whole entry): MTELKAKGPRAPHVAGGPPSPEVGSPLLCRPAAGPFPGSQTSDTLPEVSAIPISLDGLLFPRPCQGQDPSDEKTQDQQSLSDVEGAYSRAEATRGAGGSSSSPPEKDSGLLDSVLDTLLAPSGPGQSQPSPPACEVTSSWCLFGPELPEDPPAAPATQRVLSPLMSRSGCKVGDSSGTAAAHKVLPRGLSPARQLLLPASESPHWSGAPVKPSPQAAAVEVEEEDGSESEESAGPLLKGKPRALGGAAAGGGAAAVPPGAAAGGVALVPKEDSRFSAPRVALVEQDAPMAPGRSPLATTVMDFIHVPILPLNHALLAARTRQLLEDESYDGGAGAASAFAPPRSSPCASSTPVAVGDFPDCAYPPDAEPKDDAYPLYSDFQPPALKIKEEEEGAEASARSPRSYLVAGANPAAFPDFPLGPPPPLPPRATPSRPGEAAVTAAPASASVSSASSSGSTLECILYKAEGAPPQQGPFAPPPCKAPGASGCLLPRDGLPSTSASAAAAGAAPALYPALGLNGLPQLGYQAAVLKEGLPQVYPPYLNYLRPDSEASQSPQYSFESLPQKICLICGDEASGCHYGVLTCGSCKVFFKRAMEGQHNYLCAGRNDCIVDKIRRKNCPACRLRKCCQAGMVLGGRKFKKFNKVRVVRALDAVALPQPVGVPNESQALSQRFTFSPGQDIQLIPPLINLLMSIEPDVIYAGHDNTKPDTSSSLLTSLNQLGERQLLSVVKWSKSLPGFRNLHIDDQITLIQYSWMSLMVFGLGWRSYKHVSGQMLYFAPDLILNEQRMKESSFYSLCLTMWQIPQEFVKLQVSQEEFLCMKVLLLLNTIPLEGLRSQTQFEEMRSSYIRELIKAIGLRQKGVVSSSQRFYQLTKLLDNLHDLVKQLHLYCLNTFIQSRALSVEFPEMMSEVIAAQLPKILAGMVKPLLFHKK

Row | inhibition [1] | pIC50 (Androgen receptor) | Activity [2] | inhibition [3] | inhibition [2] | SMILES
1 | inactive | 6.92 | inactive | inactive | – | Brc1ncn(-c2csc(N3CCOCC3)n2)c1Br
2 | inactive | 6.48 | – | inactive | inactive | c1ccc(-c2csc(N3CCOCC3)n2)cc1
